This is an account of results in ChEMBL document CHEMBL1136924 (J Med Chem, 2009).

Active and inactive are the calls of the source. No cut-off for these calls is given here.

Series [1] deals with Rattus norvegicus. Briefly: Antagonist activity at 5HT3 receptor in urethane-anesthetized Sprague-Dawley rat assessed as attenuation of 1-phenylbiguanide-induced bradycardia at 50 ug/kg, iv administered 5 mins before 1-phenylbiguanide challenge measured after 30 mins post-treatment by von Bezold-Jarisch reflex test. It is filed as functional. Further details: scale not given: the % may be the effect or the level left.

Series [2] addresses T1, 5-hydroxytryptamine receptor 3A (Rattus norvegicus, UniProt P35563).
T1 sequence (P35563 whole entry): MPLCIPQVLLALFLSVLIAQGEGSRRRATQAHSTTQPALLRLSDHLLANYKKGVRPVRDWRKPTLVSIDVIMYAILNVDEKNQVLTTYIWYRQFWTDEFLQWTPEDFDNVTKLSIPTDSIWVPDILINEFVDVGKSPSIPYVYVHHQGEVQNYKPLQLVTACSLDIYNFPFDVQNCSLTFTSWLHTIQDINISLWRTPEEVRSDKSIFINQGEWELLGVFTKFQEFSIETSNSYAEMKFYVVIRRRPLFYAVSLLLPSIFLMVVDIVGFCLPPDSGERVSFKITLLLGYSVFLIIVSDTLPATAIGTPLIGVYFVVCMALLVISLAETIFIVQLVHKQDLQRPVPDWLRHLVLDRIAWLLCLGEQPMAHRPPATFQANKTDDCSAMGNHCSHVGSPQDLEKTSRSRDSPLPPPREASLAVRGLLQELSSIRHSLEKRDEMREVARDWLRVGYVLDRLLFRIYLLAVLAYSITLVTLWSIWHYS
Kind of series: Displacement of [3H]LY278584 from 5HT3 receptor in rat cortical homogenate. In general terms: Loss of bound radioactivity is the signal in a displacement assay; it reports binding, not function.

In series [3] the target is T2, 5-hydroxytryptamine receptor 3A (Cavia porcellus) (UniProt O70212).
T2 sequence (whole entry): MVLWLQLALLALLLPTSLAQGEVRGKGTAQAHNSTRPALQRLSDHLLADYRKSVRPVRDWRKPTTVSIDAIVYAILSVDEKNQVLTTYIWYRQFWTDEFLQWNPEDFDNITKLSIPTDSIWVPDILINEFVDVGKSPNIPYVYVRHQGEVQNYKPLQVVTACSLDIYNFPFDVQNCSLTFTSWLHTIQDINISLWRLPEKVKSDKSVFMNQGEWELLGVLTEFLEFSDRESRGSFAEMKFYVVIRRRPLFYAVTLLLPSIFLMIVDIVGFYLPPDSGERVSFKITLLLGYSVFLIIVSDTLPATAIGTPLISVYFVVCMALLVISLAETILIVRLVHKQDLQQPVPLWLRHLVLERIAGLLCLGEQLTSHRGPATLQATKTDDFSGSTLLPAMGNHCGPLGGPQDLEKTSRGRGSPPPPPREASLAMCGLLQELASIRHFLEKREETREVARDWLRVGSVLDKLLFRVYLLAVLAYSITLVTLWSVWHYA
Briefly: Agonist activity at 5HT3 receptor in voltage-stimulated guinea pig left atrium assessed as positive inotropic potency at 100 uM. It counts as functional, tissue-based. The note with it: Cardiac atrium. The procedure, abridged: (§1)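 Guinea pig left and right atria were hung in a 15 mL bath of PSS (pH 7.4, 95% O2-5% CO2, 35 °C) with ketanserin 1 µM. The right atrium beat spontaneously; the left was paced at 1 Hz. Cumulative doses (0.1-100 µM; DMSO ≤0.3%) were added after 45-60 min stabilization. Rate or isometric force was recorded. EC50 came from Probit analysis, n≥4. Intrinsic activity was taken relative to 5-HT.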

Series [4] addresses T2, 5-hydroxytryptamine receptor 3A (Cavia porcellus). Kind of series: Agonist activity at 5HT3 receptor in spontaneously beating guinea pig right atrium assessed as positive chronotropic potency at 100 uM. It counts as functional, tissue-based. The note with it: Cardiac atrium. The procedure, abridged:
as §1

Series [5] has the same target. Briefly: Agonist activity at 5HT3 receptor in guinea pig thoracic aorta assessed as positive contractility potency at 100 uM. It counts as functional, tissue-based. In outline: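 Guinea pig aortic helicoidal strips in PSS at 35 °C, aerated, under 1 g resting force, washed every 20 min for 1 h. Compounds added cumulatively 0.1-100 µM (DMSO vehicle); isometric contraction recorded.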

For series [6], the target named is T3, 5-hydroxytryptamine receptor 3A (Cavia porcellus, UniProt O70212).
T3 sequence (O70212 whole entry): T2 sequence (whole entry)
Briefly: Antagonist activity at 5HT3 receptor in spontaneously beating guinea pig right atrium assessed as inhibition of serotonin-induced maximum response by noncompetitive binding assay. It counts as tissue-based, Cardiac atrium. In outline:
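Spontaneously beating guinea pig right atrium; 5-HT concentration-response curves (0.001-1.0 µM) before and after 30 min antagonist exposure at three concentrations. IC50 is inhibition of 50% of maximal 5-HT response, Probit analysis, n = 4-6.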

Series [7] has as its system Rattus norvegicus. Briefly: Antagonist activity at 5HT3 receptor in iv dosed urethane-anesthetized Sprague-Dawley rat assessed as inhibition of 1-phenylbiguanide-induced bradycardia administered 5 mins before 1-phenylbiguanide challenge measured after 5 to 30 mins post-treatment by von Bezold-Jarisch reflex test. It counts as functional.
Series [8] in a line: Ratio of drug level in brain to plasma in rat at 5 mg/kg. It is filed as ADME, organism-based. Further details: dose 5 mg/kg.

For `NC(=O)CN1CCN(c2nc3cc(F)ccc3n3cccc23)CC1`, the Activity in series [1] is reported as 35%. Moreover, the affinity in series [2] corresponds to a Ki of 0.0073 µM. Also, the pD2 entry in series [3], in series [4] and in series [5] was “inactive” each time. Also, the IC50 in series [6] is 11.2 µM. For the same molecule, the ID50 result in series [7] is “Dose-dependent effect”. Also, the ED50 in series [7] (read-out: ID50 (the source's name)) is 0.075 mg/kg.
For `O=C(O)CN1CCN(c2nc3cccc(F)c3n3cccc23)CC1`, the Kp in series [8] came to 0.1.

Usually Ki stands for a dissociation constant, usually derived from enzyme kinetics or from competition with a known ligand. What is called IC50 is the concentration at which inhibition is half-maximal. A word on the Kp: it is tissue or fluid exposure divided by exposure in the circulation.
